Published values from different studies.
LCK phosphorylated: Tyrosine-protein kinase Lck, phosphorylated (LCK, Homo sapiens, UniProt P06239)
LCK: Tyrosine-protein kinase Lck (LCK, Homo sapiens, UniProt P06239)

target | assay | setting | quantity | value | SMILES
LCK phosphorylated | enzyme activity, inhibitor, radiometric | 1 µM | inhibition | 97% | CNC(=O)c1cc2c(Oc3ccc(NC(=O)C4(C(=O)Nc5ccc(F)cc5)CC4)cc3)ccnc2cc1OC
LCK | enzyme activity, inhibitor | 10 µM | inhibition | 0.91% | CNc1cccc2cc(C(=O)Nc3ccc(C(=O)O)cc3)c(=O)[nH]c12
LCK phosphorylated | enzyme activity, inhibitor | 0.1 µM | activity vs control | 88% | Cc1cc(NC(=O)c2cccc3cc(-c4cccc5[nH]nc(N)c45)ccc23)ccc1F
LCK | enzyme activity, inhibitor | 0.5 µM | activity vs control | 51.8% | c1cc(-c2cnn3cc(-c4ccc(OCCN5CCCCC5)cc4)cnc23)ccn1
LCK | enzyme activity, inhibitor, radiometric | 1 µM | activity vs control | 35% | FC(F)(F)Oc1cccc(-c2cnc3ccc(-c4ccncc4)nn23)c1
LCK | enzyme activity, inhibitor | 0.5 µM | activity vs control | 97.1% | O=C1c2ccccc2-c2n[nH]c3cccc1c23
LCK | enzyme activity, inhibitor | 1 µM | activity vs control | 3% | Cc1ccc(C(=O)NCc2ccsc2)cc1C#Cc1cn(C(C)C)c2ncnc(N)c12
LCK | binding, competition with immobilised ligand | 1 µM | remaining binding | 90% | C[C@@H](c1cccc(C#N)c1)n1cc(Cl)cc(C(N)=O)c1=N
LCK | enzyme activity, inhibitor, FRET | 0.1 µM | inhibition | 17% | CN(C)C1CCN(CC#Cc2nn(C3CCCC3)c3nc(NCc4ccccc4)ncc23)C1 (stereo not shown)
LCK | cell-free assay, competition with immobilised ligand | 0.1 µM | remaining binding | 100% | CS(=O)(=O)N1CCCC(NC(=O)[C@H](CCC2CCCCC2)NC(=O)c2ccc(CNc3ncnc4c3nnn4-c3ccccc3)cc2)C1 (stereo partly shown)
LCK | enzyme activity, inhibitor | 1 µM | inhibition | 92% | COc1cc2ncnc(Nc3ccc(Oc4ccccc4)cc3C)c2cc1OC
LCK | enzyme activity, inhibitor | 10 µM | inhibition | 99% | Cc1ccc(Nc2nccc(N(C)c3ccc4c(C)n(C)nc4c3)n2)cc1S(N)(=O)=O
LCK | enzyme activity, inhibitor | 1 µM | inhibition | > 50% | CNC(=O)c1ccccc1Nc1cc(Nc2ccc(N3CCOCC3)cc2OC)ncc1C(F)(F)F
LCK | enzyme activity, inhibitor | 1 µM | inhibition | 37% | C=CC(=O)Nc1cc(Nc2nccc(Nc3cc(Cl)c(F)cc3C(C)(C)O)n2)c(OC)cc1N1CC[C@@H](N(C)C)C1
LCK | enzyme activity, inhibitor | 1 µM | inhibition | < 10% | CCCS(=O)(=O)Nc1ccc(F)c(C(=O)c2c[nH]c3ncc(-c4ccc(Cl)cc4)cc23)c1F
LCK | cell-free assay, competition with immobilised ligand | 1 µM | remaining binding | 100% | CC(=O)C1=C(C)N(c2cccc(C(F)(F)F)c2)C(=O)N[C@@H]1c1ccc(C#N)nc1
LCK | cell-free assay | 1 µM | remaining signal | 76% | CN(C)c1ncc(F)c(-c2cnn3ncccc23)n1
LCK | cell-free assay, competition with immobilised ligand | 1 µM | remaining binding | 100% | CN(C)CC#Cc1ccc(OCCCc2sc(N3CCc4cccc(C(=O)Nc5nc6ccccc6s5)c4C3)nc2C(=O)O)c(F)c1
LCK | enzyme activity, inhibitor | 0.4 µM | inhibition | 42% | CNCc1ccc(-c2cc(-c3nc(-c4ccc(S(=O)(=O)C(C)C)cc4)cnc3N)on2)cc1
LCK | cell-free assay, competition with immobilised ligand | 1 µM | remaining binding | 100% | COc1cc(-c2cn(C3CCc4c(F)cccc4N(CC(F)(F)F)C3=O)nn2)ccc1-n1cnc(C)c1 (stereo not shown)
LCK | enzyme activity, inhibitor | 10 µM | inhibition | 15.8% | CSc1nc(C)c(-c2ccnc(Nc3ccc(N4CCOCC4)cc3)c2)[nH]1
LCK | cell-free assay, competition with immobilised ligand | 1 µM | remaining binding | 81% | CCS(=O)(=O)c1cc2cc(C[C@@](O)(CC(C)(C)c3ccc(F)cc3C(N)=O)C(F)(F)F)[nH]c2cn1
LCK | cell-free assay | 1 µM | remaining signal | 98% | CN(c1nccc(-c2cnn3ncccc23)n1)C1CC1
LCK | cell-free assay, competition with immobilised ligand | 1 µM | remaining binding | 100% | Cc1cc(-n2nc(Cc3cc(F)cc(C(F)(F)F)c3)nc2C)ccc1C(N)=O
LCK | enzyme activity, inhibitor | 0.1 µM | inhibition | 2% | CC/C(=N\NC(=O)NCc1cccc(O)c1)c1ccc(O)c(C)c1O
